Source: ChEMBL document CHEMBL1141179 (J Med Chem, 2005)

What was measured:
[1] = molecular target: Somatostatin receptor type 2 (Homo sapiens, UniProt P30874); assay: Inhibition of 125I-[Leu8,D-Trp22,Tyr25]SRIF-28 binding to human somatostatin receptor type 2
Procedure, shortened: (§1)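 Human sst2 or sst3 receptor stably expressed in CCL39 cells. 20 µm cryostat sections of cell membrane pellets were used for autoradiographic binding. IC50 (nM) came from competitive displacement. Values are mean ± SEM when N ≥ 3; otherwise mean with single values.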

[2] = molecular target: Somatostatin receptor type 3 (Homo sapiens, UniProt P32745); assay: Inhibition of 125I-[Leu8,D-Trp22,Tyr25]SRIF-28 binding to human somatostatin receptor type 3; procedure, shortened: as §1
Chain of Somatostatin receptor type 3 (P32745 whole entry): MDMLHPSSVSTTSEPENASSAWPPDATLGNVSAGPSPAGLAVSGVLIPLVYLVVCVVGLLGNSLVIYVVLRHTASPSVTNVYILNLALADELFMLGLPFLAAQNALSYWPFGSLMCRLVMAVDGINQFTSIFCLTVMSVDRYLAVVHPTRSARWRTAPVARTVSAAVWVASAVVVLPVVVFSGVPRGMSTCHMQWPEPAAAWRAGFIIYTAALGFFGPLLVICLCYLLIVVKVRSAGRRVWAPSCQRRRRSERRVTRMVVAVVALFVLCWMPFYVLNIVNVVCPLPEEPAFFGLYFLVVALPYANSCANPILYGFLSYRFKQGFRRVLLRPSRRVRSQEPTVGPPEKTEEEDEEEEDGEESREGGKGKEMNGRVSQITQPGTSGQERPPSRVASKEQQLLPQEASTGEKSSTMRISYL

[3] = molecular target: Somatostatin receptor type 4 (Homo sapiens, UniProt P31391); assay: Inhibition of 125I-[Leu8,D-Trp22,Tyr25]SRIF-28 binding to human somatostatin receptor type 4
Chain of Somatostatin receptor type 4 (P31391 whole entry): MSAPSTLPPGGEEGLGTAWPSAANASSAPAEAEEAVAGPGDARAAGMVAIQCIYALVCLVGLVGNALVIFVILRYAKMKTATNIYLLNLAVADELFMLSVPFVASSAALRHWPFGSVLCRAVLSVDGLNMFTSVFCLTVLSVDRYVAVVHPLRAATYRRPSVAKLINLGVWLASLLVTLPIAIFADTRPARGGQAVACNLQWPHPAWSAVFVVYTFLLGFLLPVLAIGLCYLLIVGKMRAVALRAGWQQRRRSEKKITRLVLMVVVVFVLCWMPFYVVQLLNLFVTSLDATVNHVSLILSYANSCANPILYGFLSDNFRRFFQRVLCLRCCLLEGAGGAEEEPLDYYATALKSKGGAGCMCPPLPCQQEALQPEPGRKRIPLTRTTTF

[4] = molecular target: Somatostatin receptor type 5 (Homo sapiens, UniProt P35346); assay: Inhibition of 125I-[Leu8,D-Trp22,Tyr25]SRIF-28 binding to human somatostatin receptor type 5
Chain of Somatostatin receptor type 5 (P35346 whole entry): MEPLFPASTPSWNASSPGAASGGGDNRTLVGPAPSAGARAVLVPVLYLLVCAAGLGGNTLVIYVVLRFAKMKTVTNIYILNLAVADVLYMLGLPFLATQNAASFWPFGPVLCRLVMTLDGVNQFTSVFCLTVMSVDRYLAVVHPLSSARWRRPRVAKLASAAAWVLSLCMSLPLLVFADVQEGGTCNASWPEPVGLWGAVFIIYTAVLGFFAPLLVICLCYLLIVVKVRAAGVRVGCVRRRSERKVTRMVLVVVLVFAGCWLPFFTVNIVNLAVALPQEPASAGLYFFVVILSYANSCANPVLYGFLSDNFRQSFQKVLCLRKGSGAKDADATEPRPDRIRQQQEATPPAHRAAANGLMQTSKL
Procedure, shortened: (§2)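 Human sst1 or sst5 receptor stably expressed in CHO-K1 cells. 20 µm cryostat sections of cell membrane pellets were used for receptor autoradiography. IC50 (nM) came from competitive radioligand displacement. Values are mean ± SEM when N ≥ 3; otherwise mean with single values.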

[5] = molecular target: Somatostatin receptor type 1 (Homo sapiens, UniProt P30872); assay: Inhibition of 125I-[Leu8,D-Trp22,Tyr25]SRIF-28 binding to human somatostatin receptor type 1; procedure, shortened: as §2
Chain of Somatostatin receptor type 1 (P30872 whole entry): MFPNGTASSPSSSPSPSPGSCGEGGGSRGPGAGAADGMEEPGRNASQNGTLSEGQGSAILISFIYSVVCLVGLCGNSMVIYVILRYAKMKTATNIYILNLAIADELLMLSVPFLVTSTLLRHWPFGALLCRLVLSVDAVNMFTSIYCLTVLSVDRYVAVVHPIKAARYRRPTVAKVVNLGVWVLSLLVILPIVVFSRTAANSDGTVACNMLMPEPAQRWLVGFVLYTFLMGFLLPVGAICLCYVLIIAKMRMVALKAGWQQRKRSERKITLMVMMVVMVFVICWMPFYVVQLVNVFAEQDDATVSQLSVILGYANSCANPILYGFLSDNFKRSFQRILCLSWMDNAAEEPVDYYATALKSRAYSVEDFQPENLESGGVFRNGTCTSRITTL

Chain of Somatostatin receptor type 2 (P30874 whole entry): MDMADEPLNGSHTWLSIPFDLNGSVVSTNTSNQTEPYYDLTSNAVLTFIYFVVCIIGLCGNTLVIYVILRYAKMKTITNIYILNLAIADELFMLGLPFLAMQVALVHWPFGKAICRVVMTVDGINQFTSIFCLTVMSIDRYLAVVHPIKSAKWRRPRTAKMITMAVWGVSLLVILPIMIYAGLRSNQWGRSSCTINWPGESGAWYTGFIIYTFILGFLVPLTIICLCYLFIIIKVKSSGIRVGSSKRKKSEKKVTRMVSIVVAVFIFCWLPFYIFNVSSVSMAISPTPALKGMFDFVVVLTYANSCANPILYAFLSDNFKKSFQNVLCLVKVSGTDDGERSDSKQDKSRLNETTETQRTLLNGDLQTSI

SMILES | IC50 [1] [nM] | IC50 [2] [nM] | IC50 [3] [nM] | IC50 [4] [nM] | IC50 [5] [nM]
CC(C)NCc1ccc(C[C@@H]2NC(=O)[C@@H](Cc3c[nH]c4ccccc34)NC(=O)[C@@H]3CCC(=O)NCCCC[C@H](NC(=O)[C@H](Cc4ccccc4)NC(=O)[C@H]([C@@H](C)O)NC2=O)C(=O)N[C@@H](CO)C(=O)N[C@H](C(=O)O)CSSC[C@H](NC(=O)[C@@H](N)Cc2ccc(O)c(I)c2)C(=O)N[C@@H](CCCCN)C(=O)N[C@@H](Cc2ccccc2)C(=O)N3)cc1 | > 1000 | > 1000 | > 1000 | > 1000 | 89
C[C@@H](O)[C@@H]1NC(=O)[C@H](Cc2ccccc2)NC(=O)[C@H]([C@@H](C)O)NC(=O)[C@H](CCCCN)NC(=O)[C@@H](Cc2c[nH]c3ccccc23)NC(=O)[C@H](Cc2ccccc2)NC(=O)[C@H](Cc2ccccc2)NC(=O)[C@@H](N)CSSC[C@@H](C(=O)O)NC1=O | 1.9 | 52 | 1 | 43 | 197
CC(C)NCc1ccc(C[C@H]2C(=O)N[C@@H]([C@@H](C)O)C(=O)N[C@@H](Cc3ccc(O)c(I)c3)C(=O)N[C@H]3CCCCNC(=O)CC[C@H](NC(=O)[C@H](Cc4ccccc4)NC(=O)[C@H](CCCCN)NC(=O)[C@@H](N)CSSC[C@@H](C(=O)O)NC(=O)[C@H](CO)NC3=O)C(=O)N[C@H](Cc3c[nH]c4ccccc34)C(=O)N2C)cc1 | > 1000 | 254 | > 1000 | > 1000 | 14
CC(C)NCc1ccc(C[C@@H]2NC(=O)[C@@H](Cc3c[nH]c4ccccc34)NC(=O)[C@@H]3CC(=O)NCCC[C@H](NC(=O)[C@H](Cc4ccccc4)NC(=O)[C@H]([C@@H](C)O)NC2=O)C(=O)N[C@@H](CO)C(=O)N[C@H](C(=O)O)CSSC[C@H](NC(=O)[C@@H](N)Cc2ccc(O)cc2)C(=O)N[C@@H](CCCCN)C(=O)N[C@@H](Cc2ccccc2)C(=O)N3)cc1 | > 1000 | > 1000 | > 1000 | > 1000 | > 1000
C[C@@H](O)[C@@H]1NC(=O)[C@H](Cc2ccccc2)NC(=O)[C@H]([C@@H](C)O)NC(=O)[C@H](CCCCN)NC(=O)[C@@H](Cc2c[nH]c3ccccc23)NC(=O)[C@H](Cc2ccccc2)NC(=O)[C@H](Cc2ccccc2)NC(=O)[C@@H](N)CSSC[C@@H](C(=O)O)NC(=O)[C@H](CO)NC1=O | 28 | 222 | 3.3 | 8.6 | 79
C[C@@H](O)[C@@H]1NC(=O)[C@H](CCCCN)NC(=O)[C@@H](Cc2c[nH]c3ccccc23)NC(=O)[C@H](Cc2ccccc2)NC(=O)[C@H](Cc2ccccc2)NC(=O)[C@H](CC(N)=O)NC(=O)[C@@H](N)CSSC[C@@H](C(=O)O)NC(=O)[C@H](Cc2ccccc2)NC1=O | 95 | 189 | 1.2 | 31 | 59
CC(C)NCc1ccc(C[C@@H]2NC(=O)[C@@H](Cc3c[nH]c4ccccc34)NC(=O)[C@@H]3CCC(=O)NCCCC(=O)NCCCC[C@H](NC(=O)[C@H](Cc4ccccc4)NC(=O)[C@H]([C@@H](C)O)NC2=O)C(=O)N[C@@H](CO)C(=O)N[C@H](C(=O)O)CSSC[C@H](NC(=O)[C@@H](N)Cc2ccc(O)cc2)C(=O)N[C@@H](CCCCN)C(=O)N[C@@H](Cc2ccccc2)C(=O)N3)cc1 | > 1000 | > 1000 | > 1000 | > 1000 | 274
C[C@@H](O)[C@@H]1NC(=O)[C@H](CCCCN)NC(=O)[C@@H](Cc2c[nH]c3ccccc23)NC(=O)[C@H](Cc2ccccc2)NC(=O)[C@H](Cc2ccccc2)NC(=O)[C@H](CCCCN)NC(=O)[C@@H](N)CSSC[C@@H](C(=O)O)NC(=O)[C@H](Cc2ccccc2)NC1=O | 15 | 39 | 0.6 | 13 | 5.3
CC(C)NCc1ccc(C[C@@H]2NC(=O)[C@@H](Cc3c[nH]c4ccccc34)NC(=O)[C@H](Cc3ccccc3)NC(=O)[C@@H]3CC(=O)NC[C@H](NC(=O)[C@H](Cc4ccccc4)NC(=O)[C@H]([C@@H](C)O)NC2=O)C(=O)N[C@@H](CO)C(=O)N[C@H](C(=O)O)CSSC[C@H](NC(=O)[C@@H](N)Cc2ccc(O)cc2)C(=O)N[C@@H](CCCCN)C(=O)N3)cc1 | > 1000 | > 1000 | > 1000 | > 1000 | > 1000
CC(C)NCc1ccc(C[C@@H]2NC(=O)[C@@H](Cc3c[nH]c4ccccc34)NC(=O)[C@@H]3CCC(=O)NCCCC[C@H](NC(=O)[C@H](Cc4ccc(O)cc4)NC(=O)[C@H]([C@@H](C)O)NC2=O)C(=O)N[C@@H](CO)C(=O)N[C@H](C(N)=O)CSSC[C@H](N)C(=O)N[C@@H](CCCCN)C(=O)N[C@@H](Cc2ccccc2)C(=O)N3)cc1 | > 1000 | > 1000 | > 1000 | > 1000 | 18
CC(C)NCc1ccc(C[C@@H]2NC(=O)[C@@H](Cc3c[nH]c4ccccc34)NC(=O)[C@H](Cc3ccccc3)NC(=O)[C@@H]3CCC(=O)NCC[C@H](NC(=O)[C@H](Cc4ccccc4)NC(=O)[C@H]([C@@H](C)O)NC2=O)C(=O)N[C@@H](CO)C(=O)N[C@H](C(=O)O)CSSC[C@H](NC(=O)[C@@H](N)Cc2ccc(O)cc2)C(=O)N[C@@H](CCCCN)C(=O)N3)cc1 | > 1000 | > 1000 | > 1000 | > 1000 | 104
CC(C)NCc1ccc(C[C@@H]2NC(=O)[C@@H](Cc3c[nH]c4ccccc34)NC(=O)[C@@H]3CCC(=O)NCCC(=O)NCC[C@H](NC(=O)[C@H](Cc4ccccc4)NC(=O)[C@H]([C@@H](C)O)NC2=O)C(=O)N[C@@H](CO)C(=O)N[C@H](C(=O)O)CSSC[C@H](NC(=O)[C@@H](N)Cc2ccc(O)cc2)C(=O)N[C@@H](CCCCN)C(=O)N[C@@H](Cc2ccccc2)C(=O)N3)cc1 | > 1000 | > 1000 | > 1000 | > 1000 | 74

Further lines, results first:

IC50 [1] [nM] | IC50 [2] [nM] | IC50 [3] [nM] | IC50 [4] [nM] | IC50 [5] [nM] | SMILES
> 1000 | > 1000 | > 1000 | > 1000 | 554 | CC(C)NCc1ccc(C[C@@H]2NC(=O)[C@@H](Cc3c[nH]c4ccccc34)NC(=O)[C@@H]3CCC(=O)NCCC[C@H](NC(=O)[C@H](Cc4ccccc4)NC(=O)[C@H]([C@@H](C)O)NC2=O)C(=O)N[C@@H](CO)C(=O)N[C@H](C(=O)O)CSSC[C@H](NC(=O)[C@@H](N)Cc2ccc(O)cc2)C(=O)N[C@@H](CCCCN)C(=O)N[C@@H](Cc2ccccc2)C(=O)N3)cc1
> 1000 | > 1000 | > 1000 | > 1000 | > 1000 | CC(C)NCc1ccc(C[C@@H]2NC(=O)[C@@H](Cc3c[nH]c4ccccc34)NC(=O)[C@H]3CCC(=O)NCC[C@@H](NC(=O)[C@H]([C@@H](C)O)NC2=O)C(=O)N[C@@H]([C@@H](C)O)C(=O)N[C@@H](CO)C(=O)N[C@H](C(=O)O)CSSC[C@H](NC(=O)[C@@H](N)Cc2ccc(O)cc2)C(=O)N[C@@H](CCCCN)C(=O)N[C@@H](Cc2ccccc2)C(=O)N3)cc1
> 1000 | > 1000 | > 1000 | > 1000 | > 1000 | CC(C)NCc1ccc(C[C@@H]2NC(=O)[C@@H](Cc3c[nH]c4ccccc34)NC(=O)[C@@H]3CCC(=O)NCCCC[C@H](NC(=O)[C@H]([C@@H](C)O)NC2=O)C(=O)N[C@@H]([C@@H](C)O)C(=O)N[C@@H](CO)C(=O)N[C@H](C(=O)O)CSSC[C@H](NC(=O)[C@@H](N)Cc2ccc(O)cc2)C(=O)N[C@@H](CCCCN)C(=O)N[C@@H](Cc2ccccc2)C(=O)N3)cc1
> 1000 | > 1000 | > 1000 | > 1000 | 208 | CC(C)NCc1ccc(C[C@@H]2NC(=O)[C@@H](Cc3c[nH]c4ccccc34)NC(=O)[C@H](Cc3ccccc3)NC(=O)[C@@H]3CCC(=O)NCCCC[C@H](NC(=O)[C@H](Cc4ccccc4)NC(=O)[C@H]([C@@H](C)O)NC2=O)C(=O)N[C@@H](CO)C(=O)N[C@H](C(=O)O)CSSC[C@H](NC(=O)[C@@H](N)Cc2ccc(O)cc2)C(=O)N[C@@H](CCCCN)C(=O)N3)cc1
> 1000 | > 1000 | > 1000 | > 1000 | > 1000 | CC(C)NCc1ccc(C[C@@H]2NC(=O)[C@@H](Cc3c[nH]c4ccccc34)NC(=O)[C@H](Cc3ccccc3)NC(=O)[C@@H]3CCC(=O)NCCCC[C@H](NC(=O)[C@H]([C@@H](C)O)NC2=O)C(=O)N[C@@H]([C@@H](C)O)C(=O)N[C@@H](CO)C(=O)N[C@H](C(=O)O)CSSC[C@H](NC(=O)[C@@H](N)Cc2ccc(O)cc2)C(=O)N[C@@H](CCCCN)C(=O)N3)cc1
> 1000 | > 1000 | > 1000 | > 1000 | > 1000 | CC(C)NCc1ccc(C[C@@H]2NC(=O)[C@@H](Cc3c[nH]c4ccccc34)NC(=O)[C@H](Cc3ccccc3)NC(=O)[C@H]3CCC(=O)NCC[C@@H](NC(=O)[C@H]([C@@H](C)O)NC2=O)C(=O)N[C@@H]([C@@H](C)O)C(=O)N[C@@H](CO)C(=O)N[C@H](C(=O)O)CSSC[C@H](NC(=O)[C@@H](N)Cc2ccc(O)cc2)C(=O)N[C@@H](CCCCN)C(=O)N3)cc1
> 1000 | 772 | > 1000 | > 1000 | 204 | CC(C)NCc1ccc(C[C@@H]2NC(=O)[C@@H](Cc3c[nH]c4ccccc34)NC(=O)[C@@H]3CCC(=O)NCCCCCC[C@@H](NC(=O)[C@H](Cc4ccccc4)NC(=O)[C@H]([C@@H](C)O)NC2=O)C(=O)N[C@@H](CO)C(=O)N[C@H](C(=O)O)CSSC[C@H](NC(=O)[C@@H](N)Cc2ccc(O)cc2)C(=O)N[C@@H](CCCCN)C(=O)N[C@@H](Cc2ccccc2)C(=O)N3)cc1
